Laboratory results from ChEMBL document CHEMBL5257027 (Eur J Med Chem, 2016).

Key:
[1] = system: Panel renal (Carcinoma cell lines); test: Antiproliferative activity against human Panel renal (8 Carcinoma cell lines) assessed as reduction in mean cell growth; assay type: functional
Outline: (§1)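 NCI five-dose testing across the 58-line panel gives GI50, TGI and LC50 for each line. Subpanel lines report mean GI50 for each of the nine cancer types.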

[2] = biological target: Tyrosine-protein kinase ABL1 (Homo sapiens) (UniProt P00519); test: Inhibition of ABL (unknown origin) at 10 uM using […] as substrate incubated for 40 mins in presence of [gamma33P]ATP by scintillation counting based hotspot kinase assay relative to control
Chain of Tyrosine-protein kinase ABL1 (Homo sapiens) (P00519 whole entry): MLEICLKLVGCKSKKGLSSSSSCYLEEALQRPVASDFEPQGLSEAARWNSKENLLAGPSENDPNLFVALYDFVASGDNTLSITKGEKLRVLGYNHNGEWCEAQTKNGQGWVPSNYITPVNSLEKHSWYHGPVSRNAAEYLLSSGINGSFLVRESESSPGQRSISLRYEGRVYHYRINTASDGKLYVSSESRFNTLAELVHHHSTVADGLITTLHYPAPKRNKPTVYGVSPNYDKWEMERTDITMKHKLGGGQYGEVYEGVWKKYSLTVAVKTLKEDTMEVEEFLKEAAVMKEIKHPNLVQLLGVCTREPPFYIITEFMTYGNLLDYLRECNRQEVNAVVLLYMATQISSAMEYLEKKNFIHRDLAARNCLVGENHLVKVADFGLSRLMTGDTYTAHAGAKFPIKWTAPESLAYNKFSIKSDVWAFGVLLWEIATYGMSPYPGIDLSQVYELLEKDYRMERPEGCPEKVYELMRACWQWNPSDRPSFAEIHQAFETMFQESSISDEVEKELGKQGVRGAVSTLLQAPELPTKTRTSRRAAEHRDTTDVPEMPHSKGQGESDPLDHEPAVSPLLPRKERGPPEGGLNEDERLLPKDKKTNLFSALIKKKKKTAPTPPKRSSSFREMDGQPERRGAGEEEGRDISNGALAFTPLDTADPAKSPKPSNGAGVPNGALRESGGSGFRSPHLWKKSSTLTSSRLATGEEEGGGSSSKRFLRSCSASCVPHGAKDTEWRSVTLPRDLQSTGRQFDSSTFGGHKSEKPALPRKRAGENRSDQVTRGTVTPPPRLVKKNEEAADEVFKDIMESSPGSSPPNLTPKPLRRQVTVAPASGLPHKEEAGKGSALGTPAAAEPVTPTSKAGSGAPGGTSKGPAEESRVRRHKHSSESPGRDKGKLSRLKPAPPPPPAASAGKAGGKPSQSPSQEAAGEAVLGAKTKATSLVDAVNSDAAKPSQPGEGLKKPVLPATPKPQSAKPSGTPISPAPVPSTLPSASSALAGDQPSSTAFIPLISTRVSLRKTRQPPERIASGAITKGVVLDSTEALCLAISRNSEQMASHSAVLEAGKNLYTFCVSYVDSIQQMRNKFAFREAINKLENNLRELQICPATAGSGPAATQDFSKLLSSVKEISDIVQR

HOP-92 [3] = test: Antiproliferative activity against human HOP-92 cells assessed as reduction in cell growth; assay type: functional; outline: as §1
COLO 205 [4] = test: Cytotoxicity against human COLO 205 cells; assay type: functional
Outline: (§2)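 Run in the US NCI 58-cell-line screen covering nine cancer types (leukemia, NSCLC, colon, CNS, melanoma, ovarian, renal, prostate, breast). Five-dose mode gave GI50, TGI and LC50 values for each cell line. In the single-dose pre-screen, % inhibition was taken as 100 minus growth percentage.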

[5] = system: Serine/threonine-protein kinase B-raf (Homo sapiens), P15056 [V600E]; test: Inhibition of B-RAF V600E mutant (unknown origin) at 10 uM using […] as substrate incubated for 40 mins in presence of [gamma33P]ATP by scintillation counting based hotspot kinase assay relative to control
Chain of Serine/threonine-protein kinase B-raf (Homo sapiens), P15056 [V600E] (P15056 whole entry V600E): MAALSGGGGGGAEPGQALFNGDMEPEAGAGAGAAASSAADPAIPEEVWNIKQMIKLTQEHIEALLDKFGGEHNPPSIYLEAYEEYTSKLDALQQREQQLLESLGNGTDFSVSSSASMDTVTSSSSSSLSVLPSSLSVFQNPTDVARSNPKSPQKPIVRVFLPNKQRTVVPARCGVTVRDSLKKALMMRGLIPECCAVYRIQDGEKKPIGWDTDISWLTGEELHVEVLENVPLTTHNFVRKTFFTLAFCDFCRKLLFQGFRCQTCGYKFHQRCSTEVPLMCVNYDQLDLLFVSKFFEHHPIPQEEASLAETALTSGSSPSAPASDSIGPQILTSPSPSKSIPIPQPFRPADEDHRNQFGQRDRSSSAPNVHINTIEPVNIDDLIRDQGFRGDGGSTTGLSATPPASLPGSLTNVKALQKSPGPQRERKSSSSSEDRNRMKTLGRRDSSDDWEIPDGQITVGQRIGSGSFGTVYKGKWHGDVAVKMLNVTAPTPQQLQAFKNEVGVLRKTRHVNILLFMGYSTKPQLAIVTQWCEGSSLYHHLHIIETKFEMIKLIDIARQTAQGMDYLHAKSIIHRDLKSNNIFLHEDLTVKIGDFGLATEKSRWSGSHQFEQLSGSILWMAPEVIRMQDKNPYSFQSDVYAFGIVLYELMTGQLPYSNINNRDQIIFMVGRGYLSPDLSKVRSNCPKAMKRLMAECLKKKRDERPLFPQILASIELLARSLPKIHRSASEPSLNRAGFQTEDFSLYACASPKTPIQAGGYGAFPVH

LOX IMVI = test: Antiproliferative activity against human LOX IMVI cells assessed as inhibition of cell growth at 10 uM; assay type: functional
Outline: (§3)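 NCI 58-cell-line screen covering leukemia, NSCLC, colon, CNS, melanoma, ovarian, renal, prostate and breast lines. Compounds given once at […] (micromolar per the line). Percent inhibition taken as 100 minus growth percent. Panel line reports the mean over all 58 lines.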

HOP-92 [6] = test: Antiproliferative activity against human HOP-92 cells assessed as total growth inhibition; assay type: functional; outline: as §1
[7] = biological target: Mitogen-activated protein kinase 14 (Homo sapiens) (UniProt Q16539); test: Inhibition of MAPK14 (p38 alpha) (unknown origin) at 10 uM using […] as substrate incubated for 40 mins in presence of [gamma33P]ATP by scintillation counting based hotspot kinase assay relative to control
Chain of Mitogen-activated protein kinase 14 (Homo sapiens) (Q16539 whole entry): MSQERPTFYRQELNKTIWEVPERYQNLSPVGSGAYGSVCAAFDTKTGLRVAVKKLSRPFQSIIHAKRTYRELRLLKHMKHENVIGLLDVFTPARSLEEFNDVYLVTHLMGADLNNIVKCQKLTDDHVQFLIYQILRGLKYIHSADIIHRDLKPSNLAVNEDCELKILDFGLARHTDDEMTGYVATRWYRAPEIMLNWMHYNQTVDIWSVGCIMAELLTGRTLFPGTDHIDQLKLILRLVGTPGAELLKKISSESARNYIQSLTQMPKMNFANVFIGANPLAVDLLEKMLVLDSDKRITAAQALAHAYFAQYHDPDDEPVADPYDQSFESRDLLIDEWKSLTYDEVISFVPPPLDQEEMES

HCT-15 [8] = test: Antiproliferative activity against human HCT-15 cells assessed as reduction in cell growth; assay type: functional; outline: as §1
COLO 205 [9] = test: Antiproliferative activity against human COLO 205 cells assessed as inhibition of cell growth at 10 uM; assay type: functional; outline: as §3
Homo sapiens = organism: Homo sapiens; test: Inhibition of ABL […] mutant (unknown origin) at 10 uM using […] as substrate incubated for 40 mins in presence of [gamma33P]ATP by scintillation counting based hotspot kinase assay relative to control
SK-MEL-5 [10] = test: Antiproliferative activity against human SK-MEL-5 cells assessed as reduction in cell growth; assay type: functional; outline: as §1
RXF 393 [11] = test: Antiproliferative activity against human RXF 393 cells assessed as total growth inhibition; assay type: functional; outline: as §1
SNB-75 [12] = test: Cytotoxicity against human SNB-75 cells; assay type: functional; details: read-out: LC50 (the source's name); outline: as §2
MDA-MB-468 [13] = test: Cytotoxicity against human MDA-MB-468 cells; assay type: functional; details: read-out: LC50 (the source's name); outline: as §2
COLO 205 [14] = test: Antiproliferative activity against human COLO 205 cells assessed as reduction in cell growth; assay type: functional; outline: as §1
[15] = Antiproliferative activity against human Panel NCI-58 (58 Carcinoma cell lines) assessed as reduction in mean cell growth at 10 uM; assay type: functional; set-up: scale not given: the % may be the effect or the level left; outline: as §3
NCI/ADR-RES [16] = test: Antiproliferative activity against human NCI/ADR-RES cells assessed as reduction in cell growth; assay type: functional; outline: as §1
NCI/ADR-RES [17] = test: Cytotoxicity against human NCI/ADR-RES cells; assay type: functional; outline: as §2
HCC 2998 = test: Antiproliferative activity against human HCC 2998 cells assessed as inhibition of cell growth at 10 uM; assay type: functional; outline: as §3
K562 [18] = test: Antiproliferative activity against human K562 cells assessed as total growth inhibition; assay type: functional; outline: as §1
K562 [19] = test: Antiproliferative activity against human K562 cells assessed as reduction in cell growth; assay type: functional; outline: as §1
MDA-MB-468 [20] = test: Antiproliferative activity against human MDA-MB-468 cells assessed as total growth inhibition; assay type: functional; outline: as §1
[21] = biological target: Serine/threonine-protein kinase B-raf (Homo sapiens) (UniProt P15056); test: Inhibition of B-RAF (unknown origin) at 10 uM using […] as substrate incubated for 40 mins in presence of [gamma33P]ATP by scintillation counting based hotspot kinase assay relative to control
Chain of Serine/threonine-protein kinase B-raf (Homo sapiens) (P15056 whole entry): as the sequence (P15056 whole entry V600E) above, with E600V counted along it

[22] = biological target: T1, RAF proto-oncogene serine/threonine-protein kinase (Homo sapiens, UniProt P04049); test: Inhibition of RAF1 (unknown origin) at 10 uM using […] as substrate incubated for 40 mins in presence of [gamma33P]ATP by scintillation counting based hotspot kinase assay relative to control
T1 sequence (P04049 whole entry): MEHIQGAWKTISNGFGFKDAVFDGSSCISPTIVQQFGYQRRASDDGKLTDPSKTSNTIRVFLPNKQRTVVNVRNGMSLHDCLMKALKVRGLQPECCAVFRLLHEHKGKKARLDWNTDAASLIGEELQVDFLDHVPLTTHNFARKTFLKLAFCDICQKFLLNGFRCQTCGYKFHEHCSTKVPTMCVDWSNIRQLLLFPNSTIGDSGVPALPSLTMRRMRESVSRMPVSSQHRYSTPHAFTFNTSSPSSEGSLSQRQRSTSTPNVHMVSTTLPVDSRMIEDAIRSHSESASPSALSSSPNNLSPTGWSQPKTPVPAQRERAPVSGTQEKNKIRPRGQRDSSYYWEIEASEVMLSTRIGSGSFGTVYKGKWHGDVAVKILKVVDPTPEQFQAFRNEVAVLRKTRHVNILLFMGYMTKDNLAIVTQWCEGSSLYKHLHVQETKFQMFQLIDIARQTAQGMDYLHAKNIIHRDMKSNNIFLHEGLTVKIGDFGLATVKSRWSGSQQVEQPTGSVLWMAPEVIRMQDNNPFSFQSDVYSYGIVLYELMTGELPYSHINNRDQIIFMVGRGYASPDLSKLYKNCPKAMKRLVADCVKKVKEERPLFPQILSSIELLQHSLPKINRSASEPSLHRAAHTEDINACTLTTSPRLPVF

SNB-75 [23] = test: Antiproliferative activity against human SNB-75 cells assessed as total growth inhibition; assay type: functional; outline: as §1
PC-3 [24] = test: Cytotoxicity against human PC-3 cells; assay type: functional; outline: as §2
RXF 393 [25] = test: Antiproliferative activity against human RXF 393 cells assessed as reduction in cell growth; assay type: functional; outline: as §1
SK-MEL-5 [26] = test: Cytotoxicity against human SK-MEL-5 cells; assay type: functional; outline: as §2
RXF 393 [27] = test: Cytotoxicity against human RXF 393 cells; assay type: functional; outline: as §2
[28] = system: Panel leukemia (Carcinoma cell lines); test: Antiproliferative activity against human Panel leukemia (5 Carcinoma cell lines) assessed as reduction in mean cell growth; assay type: functional; outline: as §1
HCT-15 [29] = test: Antiproliferative activity against human HCT-15 cells assessed as total growth inhibition; assay type: functional; outline: as §1
MDA-MB-468 [30] = test: Antiproliferative activity against human MDA-MB-468 cells assessed as reduction in cell growth; assay type: functional; outline: as §1
[31] = system: Panel breast (Carcinoma cell lines); test: Antiproliferative activity against human Panel breast (6 Carcinoma cell lines) assessed as reduction in mean cell growth; assay type: functional; outline: as §1
[32] = biological target: Epidermal growth factor receptor (Homo sapiens) (UniProt P00533); test: Inhibition of EGFR (unknown origin) at 10 uM using […] as substrate incubated for 40 mins in presence of [gamma33P]ATP by scintillation counting based hotspot kinase assay relative to control
Chain of Epidermal growth factor receptor (Homo sapiens) (P00533 whole entry): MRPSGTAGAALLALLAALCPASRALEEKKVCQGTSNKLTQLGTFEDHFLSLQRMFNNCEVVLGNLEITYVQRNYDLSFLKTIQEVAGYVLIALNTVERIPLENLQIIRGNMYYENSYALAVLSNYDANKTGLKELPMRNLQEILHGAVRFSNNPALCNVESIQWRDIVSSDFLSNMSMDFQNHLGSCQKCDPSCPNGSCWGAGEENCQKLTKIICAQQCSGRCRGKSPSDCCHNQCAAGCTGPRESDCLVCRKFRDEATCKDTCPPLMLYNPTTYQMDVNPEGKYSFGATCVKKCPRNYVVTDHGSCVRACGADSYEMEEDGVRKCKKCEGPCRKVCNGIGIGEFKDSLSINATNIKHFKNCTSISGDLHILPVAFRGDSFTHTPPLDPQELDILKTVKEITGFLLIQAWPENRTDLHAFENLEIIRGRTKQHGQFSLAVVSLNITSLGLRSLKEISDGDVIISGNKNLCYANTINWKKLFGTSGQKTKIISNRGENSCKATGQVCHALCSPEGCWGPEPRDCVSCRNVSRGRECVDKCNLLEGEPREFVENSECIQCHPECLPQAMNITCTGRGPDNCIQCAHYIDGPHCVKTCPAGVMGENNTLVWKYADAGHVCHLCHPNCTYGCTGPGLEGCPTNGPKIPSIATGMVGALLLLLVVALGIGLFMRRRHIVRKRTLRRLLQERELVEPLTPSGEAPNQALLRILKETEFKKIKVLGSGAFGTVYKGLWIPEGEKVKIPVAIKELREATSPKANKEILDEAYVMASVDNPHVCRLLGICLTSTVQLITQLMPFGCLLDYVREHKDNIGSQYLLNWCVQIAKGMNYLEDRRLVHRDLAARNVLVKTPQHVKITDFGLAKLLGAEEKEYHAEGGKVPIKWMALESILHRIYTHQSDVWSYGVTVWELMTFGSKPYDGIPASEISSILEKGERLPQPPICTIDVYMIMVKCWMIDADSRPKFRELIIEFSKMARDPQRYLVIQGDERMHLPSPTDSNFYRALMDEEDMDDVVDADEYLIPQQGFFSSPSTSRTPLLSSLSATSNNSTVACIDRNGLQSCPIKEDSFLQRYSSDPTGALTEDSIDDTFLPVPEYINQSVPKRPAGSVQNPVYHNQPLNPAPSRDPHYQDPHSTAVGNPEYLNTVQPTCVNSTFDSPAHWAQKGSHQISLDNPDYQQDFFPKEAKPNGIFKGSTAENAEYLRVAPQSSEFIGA

SK-MEL-5 [33] = test: Antiproliferative activity against human SK-MEL-5 cells assessed as total growth inhibition; assay type: functional; outline: as §1
K562 [34] = test: Cytotoxicity against human k562 cells; assay type: functional; details: read-out: LC50 (the source's name); outline: as §2
SNB-75 [35] = test: Antiproliferative activity against human SNB-75 cells assessed as reduction in cell growth; assay type: functional; outline: as §1
[36] = system: Panel prostate (Carcinoma cell lines); test: Antiproliferative activity against human Panel prostate (2 Carcinoma cell lines) assessed as reduction in mean cell growth; assay type: functional; outline: as §1
PC-3 [37] = test: Antiproliferative activity against human PC-3 cells assessed as total growth inhibition; assay type: functional; outline: as §1
NCI/ADR-RES [38] = test: Antiproliferative activity against human NCI/ADR-RES cells assessed as total growth inhibition; assay type: functional; outline: as §1
HCT-15 [39] = test: Cytotoxicity against human HCT-15 cells; assay type: functional; details: read-out: LC50 (the source's name); outline: as §2
[40] = biological target: Serine/threonine-protein kinase B-raf (Homo sapiens, UniProt P15056, V600E); test: Inhibition of B-RAF V600E mutant (unknown origin) using […] as substrate incubated for 40 mins in presence of [gamma33P]ATP by scintillation counting based hotspot kinase assay
Chain of Serine/threonine-protein kinase B-raf (P15056 2-766 V600E limits assumed): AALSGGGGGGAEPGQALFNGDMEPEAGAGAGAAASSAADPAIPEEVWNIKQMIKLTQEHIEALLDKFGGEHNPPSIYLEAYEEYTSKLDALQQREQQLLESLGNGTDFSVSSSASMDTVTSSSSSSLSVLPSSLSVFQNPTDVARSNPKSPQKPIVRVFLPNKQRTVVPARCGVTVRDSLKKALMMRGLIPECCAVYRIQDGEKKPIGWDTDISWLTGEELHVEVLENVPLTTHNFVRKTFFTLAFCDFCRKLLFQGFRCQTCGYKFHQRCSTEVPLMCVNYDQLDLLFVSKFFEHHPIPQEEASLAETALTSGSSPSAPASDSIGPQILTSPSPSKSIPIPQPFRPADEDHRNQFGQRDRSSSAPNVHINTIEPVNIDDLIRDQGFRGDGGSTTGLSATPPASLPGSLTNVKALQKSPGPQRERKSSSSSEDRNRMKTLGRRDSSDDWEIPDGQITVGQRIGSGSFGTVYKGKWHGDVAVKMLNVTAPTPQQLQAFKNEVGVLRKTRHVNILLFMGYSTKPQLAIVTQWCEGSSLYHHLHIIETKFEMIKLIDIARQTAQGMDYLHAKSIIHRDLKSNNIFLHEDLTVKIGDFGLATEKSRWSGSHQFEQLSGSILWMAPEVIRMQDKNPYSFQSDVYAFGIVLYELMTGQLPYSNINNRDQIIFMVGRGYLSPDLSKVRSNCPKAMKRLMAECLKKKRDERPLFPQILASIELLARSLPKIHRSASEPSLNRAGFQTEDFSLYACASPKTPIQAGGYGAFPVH

PC-3 [41] = test: Antiproliferative activity against human PC-3 cells assessed as reduction in cell growth; assay type: functional; outline: as §1
[42] = system: Panel ovarian (Carcinoma cell lines); test: Antiproliferative activity against human Panel ovarian (7 Carcinoma cell lines) assessed as reduction in mean cell growth; assay type: functional; outline: as §1
[43] = system: Panel CNS (Carcinoma cell lines); test: Antiproliferative activity against human Panel CNS (6 Carcinoma cell lines) assessed as reduction in mean cell growth; assay type: functional; outline: as §1
[44] = biological target: T1, RAF proto-oncogene serine/threonine-protein kinase; test: Inhibition of RAF1 (unknown origin) using […] as substrate incubated for 40 mins in presence of [gamma33P]ATP by scintillation counting based hotspot kinase assay
Outline: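 IC50 from a radiometric assay. Kinase (5–10 mU) is incubated in 25 mM Tris pH 7.5 with 0.02 mM EGTA, 0.66 mg/mL myelin basic protein as substrate, 10 mM magnesium acetate and [γ33P]ATP. Mg-ATP starts the reaction, which runs 40 min at room temperature. It is stopped with 3% phosphoric acid, captured on filtermat, washed and counted by scintillation.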

[45] = Antiproliferative activity against human Panel non-small cell lung cancer (8 Carcinoma cell lines) assessed as reduction in mean cell growth; assay type: functional; details: Non-small cell lung cancer cell line; outline: as §1
HOP-92 [46] = test: Cytotoxicity against human HOP-92 cells; assay type: functional; outline: as §2
L132 = test: Cytotoxicity against human L132 cells assessed as reduction in cell growth at 31.3 to 100 uM relative to control; assay type: toxicity, cell-based; set-up: scale not given: the % may be the effect or the level left; details: l132, 100 µM, dose 31.3-100 µM
[47] = system: Panel melanoma (Carcinoma cell lines); test: Antiproliferative activity against human Panel melanoma (9 Carcinoma cell lines) assessed as reduction in mean cell growth; assay type: functional; outline: as §1
[48] = system: Panel colon (Carcinoma cell lines); test: Antiproliferative activity against human Panel colon (7 Carcinoma cell lines) assessed as reduction in mean cell growth; assay type: functional; outline: as §1
COLO 205 [49] = test: Antiproliferative activity against human COLO 205 cells assessed as total growth inhibition; assay type: functional; outline: as §1

For COc1cccc(-c2nn(-c3ccccc3)cc2-c2ccnc(NCCCNC(=O)Nc3ccc(Cl)c(Cl)c3)c2)c1, the GI50 [1] was 3.14 µM, the inhibition [2] was 7.7% and the GI50 (HOP-92 [3]) was 2.32 µM. For the same compound, the LC50 (lethal concentration 50%) (COLO 205 [4]) was 7.8 µM, the inhibition [5] was 90.4% and the inhibition at 10 µM (LOX IMVI) was 192%. The TGI (HOP-92 [6]) was 7.68 µM, the inhibition [7] was 45.8% and the GI50 (HCT-15 [8]) was 2.4 µM. For the same compound, the inhibition at 10 µM (COLO 205 [9]) was 145%, the inhibition (Homo sapiens) was 6.38% and the GI50 (SK-MEL-5 [10]) was 1.75 µM. For the same compound, the TGI (RXF 393 [11]) was 4.87 µM, the CC50 (SNB-75 [12]) was 100 µM and the CC50 (MDA-MB-468 [13]) was 9.82 µM. It also gave a GI50 (COLO 205 [14]) of 1.87 µM, an Activity [15] of 104.1% and a GI50 (NCI/ADR-RES [16]) of 2.19 µM. The LC50 (NCI/ADR-RES [17]) was 86.9 µM, the inhibition at 10 µM (HCC 2998) was 162% and the TGI (K562 [18]) was 5.85 µM. It also gave a GI50 (K562 [19]) of 2.38 µM, a TGI (MDA-MB-468 [20]) of 4.34 µM and an inhibition [21] of 56.9%. For the same compound, the inhibition [22] was 87.7%, the TGI (SNB-75 [23]) was 19.2 µM and the LC50 (PC-3 [24]) was 100 µM. The GI50 (RXF 393 [25]) was 1.8 µM, the LC50 (SK-MEL-5 [26]) was 6.3 µM and the LC50 (RXF 393 [27]) was 23 µM. The GI50 [28] was 2.31 µM, the TGI (HCT-15 [29]) was 6.66 µM and the GI50 (MDA-MB-468 [30]) was 1.92 µM. For the same compound, the GI50 [31] was 2.69 µM, the inhibition [32] was 3.38% and the TGI (SK-MEL-5 [33]) was 3.32 µM. The CC50 (K562 [34]) was 100 µM, the GI50 (SNB-75 [35]) was 2.52 µM and the GI50 [36] was 4.71 µM. For the same compound, the TGI (PC-3 [37]) was 22.4 µM, the TGI (NCI/ADR-RES [38]) was 5.39 µM and the CC50 (HCT-15 [39]) was 29.1 µM. It also gave an IC50 [40] of 0.77 µM, a GI50 (PC-3 [41]) of 3.96 µM and a GI50 [42] of 3.74 µM. It also gave a GI50 [43] of 2.93 µM, an IC50 [44] of 1.5 µM and a GI50 [45] of 3.51 µM. For the same compound, the LC50 (HOP-92 [46]) was 71 µM, the Activity (L132) was 50% and the GI50 [47] was 1.89 µM. The GI50 [48] was 2.44 µM and the TGI (COLO 205 [49]) was 3.82 µM.
